Laboratory results as given in ChEMBL document CHEMBL3992519 (J Med Chem, 2017).
Calls of active or inactive are those of the source. No cut-off for these calls is given here.

Experiments:
[1] = target: T1, Orexin/Hypocretin receptor type 1 (Homo sapiens, UniProt O43613); experiment: Antagonist activity at human OX1R expressed in CHOK1 cells assessed as inhibition of orexin A-induced intracellular calcium level preincubated for 15 mins followed by orexin A addition by Fura-2-AM dye based fluorescence assay
T1 sequence (O43613 whole entry): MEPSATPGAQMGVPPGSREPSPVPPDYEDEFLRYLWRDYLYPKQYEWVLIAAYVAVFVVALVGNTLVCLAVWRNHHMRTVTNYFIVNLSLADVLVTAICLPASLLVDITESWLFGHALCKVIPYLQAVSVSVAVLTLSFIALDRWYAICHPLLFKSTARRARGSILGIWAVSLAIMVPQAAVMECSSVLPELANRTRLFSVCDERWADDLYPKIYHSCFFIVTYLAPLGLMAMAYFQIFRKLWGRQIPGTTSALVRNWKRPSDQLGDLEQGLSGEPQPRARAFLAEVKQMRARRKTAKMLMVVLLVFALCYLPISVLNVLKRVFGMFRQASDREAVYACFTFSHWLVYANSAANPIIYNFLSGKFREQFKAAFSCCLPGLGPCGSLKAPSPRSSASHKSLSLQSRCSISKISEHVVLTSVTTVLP

[2] = target: T2, Orexin receptor type 2 (Homo sapiens, UniProt O43614); experiment: Antagonist activity at human OX2R expressed in CHOK1 cells assessed as inhibition of orexin A-induced intracellular calcium level preincubated for 15 mins followed by orexin A addition by Fura-2-AM dye based fluorescence assay; assay type: cell-based; settings: for inhibition (INH): human
T2 sequence (O43614 whole entry): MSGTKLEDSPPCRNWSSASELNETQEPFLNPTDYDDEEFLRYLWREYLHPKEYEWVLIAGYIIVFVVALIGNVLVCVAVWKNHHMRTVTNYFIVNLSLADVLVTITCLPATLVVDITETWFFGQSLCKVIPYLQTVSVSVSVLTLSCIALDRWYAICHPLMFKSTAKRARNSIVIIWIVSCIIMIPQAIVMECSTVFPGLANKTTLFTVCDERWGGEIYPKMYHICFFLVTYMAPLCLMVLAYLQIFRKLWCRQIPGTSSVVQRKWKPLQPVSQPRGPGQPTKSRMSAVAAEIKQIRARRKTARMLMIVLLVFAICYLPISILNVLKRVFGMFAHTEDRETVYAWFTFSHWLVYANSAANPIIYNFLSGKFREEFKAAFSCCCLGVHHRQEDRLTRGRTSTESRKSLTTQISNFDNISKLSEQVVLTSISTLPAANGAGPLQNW
Outline: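 CHO cells expressing human OX1R or OX2R; calcium transient assay. IC50 came from concentration-response curves in at least three independent assays, each run in triplicate. Ki was derived by the Cheng-Prusoff equation and reported as mean ± SEM. […] Some compounds were tested as HCl, MeSO3H or 2H2SO4 salts.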

[3] = target: T3, Orexin/Hypocretin receptor type 1 (Homo sapiens) (UniProt O43613)
T3 sequence (whole entry): T1 sequence (O43613 whole entry)

[4] = Solubility of the compound in water; assay type: physicochemical; settings: buffer
[5] = Selectivity index, ratio of IC50 for human OX2R expressed in CHOK1 cells to IC50 for human OX1R expressed in CHOK1 cells
[6] = Solubility of the compound in saline; assay type: physicochemical; settings: buffer
[7] = target: Kappa-type opioid receptor (Homo sapiens, UniProt P41145); experiment: Displacement of [3H]U69,593 from human kappa opioid receptor expressed in CHO cell membranes by micro-beta scintillation counting method
[8] = target: Mu-type opioid receptor (Homo sapiens, UniProt P35372); experiment: Displacement of [3H]DAMGO from human mu opioid receptor expressed in CHO cell membranes by micro-beta scintillation counting method
[9] = target: Delta-type opioid receptor (Homo sapiens, UniProt P41143); experiment: Displacement of [3H]DPDPE from human delta opioid receptor expressed in CHO cell membranes by micro-beta scintillation counting method
[10] = test system: Mus musculus; experiment: Reduction in morphine dependence expression in ICR mouse assessed as inhibition of naloxone-precipitated diarrhea at 10 mg/kg, ip administered 30 mins prior to first morphine injection each day for 5 days followed by naloxone challenge 2 hrs post last morphine dose measured over 60 mins; assay type: functional, organism-based
[11] = test system: Mus musculus; experiment: Reduction in morphine dependence expression in ICR mouse assessed as inhibition of naloxone-precipitated body weight loss at 10 mg/kg, ip administered 30 mins prior to first morphine injection each day for 5 days followed by naloxone challenge 2 hrs post last morphine dose measured over 60 mins; assay type: functional, organism-based
[12] = test system: Mus musculus; experiment: Reduction in morphine dependence expression in ICR mouse assessed as inhibition of naloxone-precipitated jumping behavior at 10 mg/kg, ip administered 30 mins prior to first morphine injection each day for 5 days followed by naloxone challenge 2 hrs post last morphine dose measured over 60 mins; assay type: functional, organism-based

Mu-type opioid receptor, sequence (P35372 whole entry): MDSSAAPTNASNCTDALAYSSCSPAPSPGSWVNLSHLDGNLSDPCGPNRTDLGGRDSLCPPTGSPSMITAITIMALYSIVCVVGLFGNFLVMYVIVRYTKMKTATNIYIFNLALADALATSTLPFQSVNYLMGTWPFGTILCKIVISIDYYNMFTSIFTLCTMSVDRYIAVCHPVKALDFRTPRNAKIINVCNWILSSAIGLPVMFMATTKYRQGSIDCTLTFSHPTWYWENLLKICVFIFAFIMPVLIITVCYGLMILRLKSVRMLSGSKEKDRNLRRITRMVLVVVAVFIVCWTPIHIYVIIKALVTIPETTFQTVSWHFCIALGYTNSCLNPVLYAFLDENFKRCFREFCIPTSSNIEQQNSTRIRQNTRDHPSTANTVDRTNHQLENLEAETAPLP
Delta-type opioid receptor, sequence (P41143 whole entry): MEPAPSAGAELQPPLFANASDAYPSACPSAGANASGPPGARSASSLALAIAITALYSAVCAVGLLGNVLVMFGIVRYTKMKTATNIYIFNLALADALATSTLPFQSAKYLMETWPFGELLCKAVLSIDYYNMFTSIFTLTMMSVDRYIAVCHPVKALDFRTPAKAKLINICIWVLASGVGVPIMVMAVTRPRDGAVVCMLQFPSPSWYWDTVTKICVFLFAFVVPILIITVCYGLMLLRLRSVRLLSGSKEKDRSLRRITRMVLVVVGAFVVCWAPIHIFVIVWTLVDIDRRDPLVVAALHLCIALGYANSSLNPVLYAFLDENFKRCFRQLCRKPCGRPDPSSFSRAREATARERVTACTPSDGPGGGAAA
Kappa-type opioid receptor, sequence (P41145 whole entry): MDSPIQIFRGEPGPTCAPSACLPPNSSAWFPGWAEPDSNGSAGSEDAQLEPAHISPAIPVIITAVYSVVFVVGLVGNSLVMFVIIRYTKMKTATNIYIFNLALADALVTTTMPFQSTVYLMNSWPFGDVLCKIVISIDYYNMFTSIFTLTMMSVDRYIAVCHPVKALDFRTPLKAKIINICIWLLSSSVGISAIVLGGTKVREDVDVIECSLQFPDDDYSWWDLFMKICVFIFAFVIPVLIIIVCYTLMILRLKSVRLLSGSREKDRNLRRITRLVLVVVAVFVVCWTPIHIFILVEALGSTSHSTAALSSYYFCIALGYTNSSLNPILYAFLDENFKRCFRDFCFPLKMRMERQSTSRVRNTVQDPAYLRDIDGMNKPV

## COc1ccc2c3c1O[C@H]1[C@H](N(C)C(=O)/C=C/c4ccoc4)CC[C@@]4(O)[C@@H](C2)N(S(=O)(=O)c2ccccc2[N+](=O)[O-])CC[C@]314
[1]
  Ki: 1.81 nM
[2]
  Ki: Not Active
[3]
  Ke: 3.69 nM
[4]
  solubility: Insoluble
[5]
  Ratio IC50: <88.4
[6]
  solubility: Insoluble

## COc1ccc2c3c1O[C@H]1[C@H](N(C)C(=O)/C=C/c4ccoc4)CC[C@@]4(O)[C@@H](C2)N(C(=O)c2ccc(C)cc2)CC[C@]314
[1]
  Ki: 14 nM
[2]; read-out: Ki
  Ki: 725 nM
[4]
  solubility: Insoluble
[5]
  Ratio IC50: <88.4
[6]
  solubility: Insoluble

## Cc1cc(NC(=O)Nc2ccc(N(C)C)cc2)c2cc(F)cc(F)c2n1.Cl.Cl
[1]
  Ki: 18.9 nM
[2]; read-out: Ki
  Ki: 2070 nM
[7]
  Ki: > 1000 nM
[4]
  solubility: Insoluble
[5]
  Ratio IC50: <88.4
[8]
  Ki: > 1000 nM
[6]
  solubility: Insoluble
[9]
  Ki: > 1000 nM

## CN(C(=O)/C=C/c1ccoc1)[C@@H]1CC[C@@]2(O)[C@H]3Cc4cccc5c4[C@@]2(CCN3CC2CC2)[C@H]1O5
[1]
  Ki: 1240 nM
[2]
  inhibition (INH): Not Active

## COc1ccc2c3c1O[C@H]1[C@H](N(C)C(=O)/C=C/c4ccccn4)CC[C@@]4(O)[C@@H](C2)N(S(=O)(=O)c2ccccc2N(C)C)CC[C@]314
[10]
  inhibition: Active
[11]
  inhibition: Active
[12]
  inhibition: Active

## COc1ccc2c3c1O[C@H]1[C@H](N(C)C(=O)/C=C/c4ccccn4)CC[C@@]4(O)[C@@H](C2)N(S(=O)(=O)c2ccccc2N(C)C)CC[C@]314.O=S(=O)(O)O.O=S(=O)(O)O
[7]
  Ki: > 1000 nM
[8]
  Ki: > 1000 nM
[9]
  Ki: > 1000 nM

## COc1ccc2c3c1O[C@H]1[C@H](N(C)C(=O)/C=C/c4ccoc4)CC[C@@]4(O)[C@@H](C2)N(S(=O)(=O)c2ccc(N(C)C)cc2)CC[C@]314.Cl
[1]
  Ki: 12.9 nM
[7]
  Ki: > 1000 nM
[4]
  solubility: Insoluble
[5]
  Ratio IC50: <88.4
[8]
  Ki: > 1000 nM
[6]
  solubility: Insoluble
[9]
  Ki: > 1000 nM

## COc1ccc2c3c1O[C@H]1[C@H](N(C)C(=O)/C=C/c4ccoc4)CC[C@@]4(O)[C@@H](C2)N(S(=O)(=O)c2ccccc2)CC[C@]314
[1]
  Ki: 8.14 nM
[7]
  Ki: > 1000 nM
[4]
  solubility: Insoluble
[5]
  Ratio IC50: <88.4
[8]
  Ki: > 1000 nM
[6]
  solubility: Insoluble
[9]
  Ki: > 1000 nM

## COc1ccc2c3c1O[C@H]1[C@H](N(C)C(=O)/C=C/c4ccoc4)CC[C@@]4(O)[C@@H](C2)N(C(=O)OC(C)(C)C)CC[C@]314
[1]
  Ki: 4.15 nM
[7]
  Ki: 184 nM
[4]
  solubility: Insoluble
[5]
  Ratio IC50: <88.4
[8]
  Ki: > 1000 nM
[6]
  solubility: Insoluble
[9]
  Ki: > 1000 nM

## CN(C(=O)/C=C/c1ccoc1)[C@@H]1CC[C@@]2(O)[C@H]3Cc4ccc(O)c5c4[C@@]2(CCN3CC2CC2)[C@H]1O5.Cl [NALFURAFINE HYDROCHLORIDE]
[1]
  Ki: 250 nM
[2]
  inhibition (INH): Not Active
[4]
  solubility: Insoluble
[8]
  Ki: 5.99 nM
[6]
  solubility: Insoluble
[9]
  Ki: 693 nM

## CN(C)c1ccc(S(=O)(=O)N2CC[C@]34c5c6ccc(O)c5O[C@H]3[C@H](N(C)C(=O)/C=C/c3ccoc3)CC[C@@]4(O)[C@H]2C6)cc1
[7]
  Ki: 200 nM
[8]
  Ki: 971 nM
[9]
  Ki: > 1000 nM

## COc1ccc2c3c1O[C@H]1[C@H](N(C)C(=O)/C=C/c4ccoc4)CC[C@@]4(O)[C@@H](C2)N(C(=O)/C=C/c2ccccc2)CC[C@]314
[1]
  Ki: 14 nM
[7]
  Ki: > 1000 nM
[4]
  solubility: Insoluble
[5]
  Ratio IC50: <88.4
[8]
  Ki: > 1000 nM
[6]
  solubility: Insoluble
[9]
  Ki: > 1000 nM

## COc1ccc2c3c1O[C@H]1[C@H](N(C)C(=O)/C=C/c4ccoc4)CC[C@@]4(O)[C@@H](C2)N(CC2CC2)CC[C@]314
[1]
  Ki: 22.5 nM
[2]
  inhibition (INH): Not Active

## COc1ccc2c3c1O[C@H]1[C@H](N(C)C(=O)/C=C/c4ccoc4)CC[C@@]4(O)[C@@H](C2)N(C(=O)C2CC2)CC[C@]314
[1]
  Ki: 12 nM
[7]
  Ki: > 1000 nM
[4]
  solubility: Insoluble
[5]
  Ratio IC50: <88.4
[8]
  Ki: > 1000 nM
[6]
  solubility: Insoluble
[9]
  Ki: > 1000 nM

## COc1ccccc1S(=O)(=O)N1CC[C@]23c4c5ccc(OC)c4O[C@H]2[C@H](N(C)C(=O)/C=C/c2ccoc2)CC[C@@]3(O)[C@H]1C5
[1]
  Ki: 6.37 nM
[4]
  solubility: Insoluble
[5]
  Ratio IC50: <88.4
[6]
  solubility: Insoluble
